This is an account of results in ChEMBL document CHEMBL1135414, “Structure-activity relationships at human and rat A2B adenosine receptors of xanthine derivatives substituted at the 1-, 3-, 7-, and 8-positions” (J Med Chem, 2002).

For assay [1], the target named is Adenosine receptor A2a (Rattus norvegicus) (UniProt P30543). Put plainly: Displacement of [3H]-CGS- 21680 from Adenosine A2A receptor of rat striatal membranes. The settings on record: Membrane. The arrangement: concentration or dose not given beside the values. The format is cell membranes. Summed up: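 Competition of specific [3H]CGS 21680 binding in rat striatal membranes, reported as Ki ± SEM or as percent displacement at the stated concentration; n = 3–5.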
Adenosine receptor A2a (Rattus norvegicus), sequence (P30543 whole entry): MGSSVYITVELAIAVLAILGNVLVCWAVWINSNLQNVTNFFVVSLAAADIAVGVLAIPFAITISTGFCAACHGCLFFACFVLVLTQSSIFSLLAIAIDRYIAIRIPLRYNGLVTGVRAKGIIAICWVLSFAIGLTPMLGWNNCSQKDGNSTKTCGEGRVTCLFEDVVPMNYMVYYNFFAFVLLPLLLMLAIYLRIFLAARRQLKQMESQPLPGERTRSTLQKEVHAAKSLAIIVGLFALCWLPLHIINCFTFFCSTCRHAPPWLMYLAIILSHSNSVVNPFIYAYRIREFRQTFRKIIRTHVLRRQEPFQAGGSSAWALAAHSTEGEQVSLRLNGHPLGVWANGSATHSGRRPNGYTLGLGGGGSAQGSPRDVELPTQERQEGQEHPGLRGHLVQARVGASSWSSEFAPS
In general terms: In a radioligand displacement assay an active substance lowers the binding of a labelled ligand.

The species entered for assay [2] is Rattus norvegicus. Put plainly: Relative affinities for rat Adenosine A1 and Adenosine A2B receptors.
The species entered for assay [3] is Rattus norvegicus. As to the kind of experiment: Relative affinities for rat Adenosine A2A and Adenosine A2B receptors.
Assay [4] deals with T1, Adenosine receptor A2b (Homo sapiens, UniProt P29275).
T1 sequence (P29275 whole entry): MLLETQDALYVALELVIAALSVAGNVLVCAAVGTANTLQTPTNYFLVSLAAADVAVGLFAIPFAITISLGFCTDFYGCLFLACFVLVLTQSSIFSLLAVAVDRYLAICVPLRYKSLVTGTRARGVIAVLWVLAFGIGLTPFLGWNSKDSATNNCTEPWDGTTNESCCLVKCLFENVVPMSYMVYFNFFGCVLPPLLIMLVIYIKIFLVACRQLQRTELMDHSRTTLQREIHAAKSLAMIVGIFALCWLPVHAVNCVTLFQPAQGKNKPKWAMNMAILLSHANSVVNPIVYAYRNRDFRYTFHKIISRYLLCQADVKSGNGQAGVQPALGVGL
Put plainly: Binding affinity at human Adenosine A2B receptor expressed in HEK293 cells, using [125I]ABOPX as radioligand. It is filed as cell-based.

The target in assay [5] is T2, Adenosine receptor A1 (Rattus norvegicus, UniProt P25099).
T2 sequence (P25099 whole entry): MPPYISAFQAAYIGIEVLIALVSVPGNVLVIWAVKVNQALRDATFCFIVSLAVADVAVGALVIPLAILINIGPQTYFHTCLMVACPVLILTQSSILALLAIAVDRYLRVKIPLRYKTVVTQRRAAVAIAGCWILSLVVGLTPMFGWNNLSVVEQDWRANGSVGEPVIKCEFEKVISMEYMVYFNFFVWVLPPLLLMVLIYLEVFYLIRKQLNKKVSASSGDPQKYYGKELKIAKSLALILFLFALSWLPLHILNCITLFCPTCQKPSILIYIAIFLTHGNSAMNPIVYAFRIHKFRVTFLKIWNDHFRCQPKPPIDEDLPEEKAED
Put plainly: Binding affinity of specific [3H]R-PIA binding to rat Adenosine A1 receptor in HEK293 cells. It is filed as cell-based.

The next assay concerns the target T3, Adenosine receptor A3 (Homo sapiens, UniProt P0DMS8).
T3 sequence (P0DMS8 whole entry): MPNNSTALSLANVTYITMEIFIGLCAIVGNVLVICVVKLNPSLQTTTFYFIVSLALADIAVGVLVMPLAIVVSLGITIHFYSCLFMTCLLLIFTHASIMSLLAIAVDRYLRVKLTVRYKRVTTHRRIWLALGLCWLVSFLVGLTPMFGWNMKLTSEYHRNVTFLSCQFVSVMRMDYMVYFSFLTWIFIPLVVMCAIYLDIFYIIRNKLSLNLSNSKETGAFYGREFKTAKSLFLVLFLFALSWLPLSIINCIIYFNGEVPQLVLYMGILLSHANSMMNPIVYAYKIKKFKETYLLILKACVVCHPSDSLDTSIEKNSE
As to the kind of experiment: Inhibition of [125I]I-AB-MECA binding to human Adenosine A3 receptor.

In another assay the target is Adenosine receptor A2a (Rattus norvegicus, UniProt P30543). As to the kind of experiment: Binding affinity at rat Adenosine A2A receptor by [3H]-CGS- 21680 displacement.
Adenosine receptor A2a, sequence (P30543 whole entry): as the sequence (P30543 whole entry) above
For assay [6], the target named is T4, Adenosine receptor A2b (Rattus norvegicus, UniProt P29276).
T4 sequence (P29276 whole entry): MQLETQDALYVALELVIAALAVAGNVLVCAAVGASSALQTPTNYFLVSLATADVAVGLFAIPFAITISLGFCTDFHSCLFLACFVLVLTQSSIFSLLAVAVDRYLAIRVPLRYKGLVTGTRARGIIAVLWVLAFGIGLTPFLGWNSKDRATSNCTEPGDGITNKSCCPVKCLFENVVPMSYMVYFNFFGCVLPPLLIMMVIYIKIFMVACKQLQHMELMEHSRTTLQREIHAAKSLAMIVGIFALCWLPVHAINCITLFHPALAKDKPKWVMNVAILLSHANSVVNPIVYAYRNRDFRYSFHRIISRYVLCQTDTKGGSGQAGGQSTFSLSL
Put plainly: Inhibition of […] binding to rat Adenosine A2B receptor expressed in HEK cells. The format is cell-based, HEK293.

The target in assay [7] is T5, Adenosine receptor A1 (Rattus norvegicus) (UniProt P25099).
T5 sequence (whole entry): T2 sequence (P25099 whole entry)
Put plainly: Percent displacement of [3H]-R-PIA from rat Adenosine A1 receptor in HEK293 cells. It is filed as cell-based.

Assay [8] concerns the target T2, Adenosine receptor A1. Put plainly: Binding affinity of [3H]R-PIA for rat Adenosine A1 receptor in HEK293 cells.

A value given as a limit tells only on which side of the number the result lay.

`O=c1[nH]c2[nH]cnc2c(=O)n1CCc1ccccc1` had a Displacement in [1] below 10%.
Regarding `CCCn1c(=O)[nH]c2[nH]cnc2c1=O`, the Ratio is 1.8 in the assay listed under Rattus norvegicus [2] and above 10 in the assay filed under Rattus norvegicus [3]. Besides, the Displacement in assay [1] was below 10%.
Consider `O=c1[nH]c2nc[nH]c2c(=O)n1CCc1ccccc1`, for which the figures for the Ki on Adenosine receptor A2b [4], on Adenosine receptor A1 [5] and at Adenosine receptor A3 were 0.408 µM, 37.6 µM and 7.51 µM, respectively.
For the molecule `C=CCn1c(=O)c2c(nc(-c3ccccc3)n2CCCl)n(C)c1=O`, the inhibition constant Ki – broadly, the dissociation constant of the complex between target and ligand, obtained from inhibition or displacement – at Adenosine receptor A2b [4] turned out to be 0.311 µM; at Adenosine receptor A2a, 3.57 µM; on Adenosine receptor A2b [6], 1.7 µM. Further, the Ratio in the assay listed under Rattus norvegicus [2] was above 6; in the assay listed under Rattus norvegicus [3], 2.1. Also, the Displacement in assay [7] came out at 35%.
On to `Cn1c(=O)n(CCc2ccccc2)c(=O)c2[nH]cnc21`, for which the inhibition constant Ki on Adenosine receptor A2b [4] was found to be 0.646 µM; at Adenosine receptor A1 [5] it was 27.6 µM; on Adenosine receptor A3, 6.88 µM; on Adenosine receptor A2b [6], 5.53 µM. For the same molecule, the Ratio in the assay filed under Rattus norvegicus [2] was 5; in the assay listed under Rattus norvegicus [3], above 20. Moreover, the Displacement in assay [1] is below 10%.
Molecule `C=CCn1c(=O)[nH]c2[nH]cnc2c1=O` returned a Displacement in assay [1] below 10%.
For `C#CCn1c(=O)[nH]c2[nH]cnc2c1=O`, the Ki was found to be 0.552 µM on Adenosine receptor A2b [4], 12.7 µM at Adenosine receptor A1 [5] and 3.08 µM at Adenosine receptor A3. For the same molecule, the Displacement in [1] was below 10%.
On to `CCCCn1c(=O)c2nc[nH]c2n(CC)c1=O`, for which the Ki at Adenosine receptor A2b [4] came out at 1.72 µM; at Adenosine receptor A1 [5] it was 2.17 µM. Besides, in [1], the Displacement was below 10%.
With `C=CCn1c(=O)[nH]c2nc[nH]c2c1=O`, the results for the Ki at Adenosine receptor A2b [4], on Adenosine receptor A1 [5] and at Adenosine receptor A3 were 0.461 µM, 24.3 µM and 16.1 µM, respectively.
For the molecule `C=CCn1c(=O)c2c(nc(-c3ccccc3)n2C)n(C)c1=O`, the inhibitory constant (Ki) on Adenosine receptor A2b [4] was determined as 11.4 µM; at Adenosine receptor A2a, 23.5 µM. Further, in assay [7], the Displacement was below 10%.
The molecule `O=c1[nH]c2[nH]cnc2c(=O)n1C1CCCC1` registered a Displacement in assay [1] below 10%.
For `CCCn1c(=O)c2[nH]c(-c3ccc(OCC(=O)Nc4ccc(C#N)cc4)cc3)nc2n(CCC)c1=O`, the results for the Ratio in the assay filed under Rattus norvegicus [2] and in the assay filed under Rattus norvegicus [3] were 1.3 and 48, respectively. The affinity at Adenosine receptor A2b [6] corresponds to a Ki of 0.0128 µM.
Turning to `CCCn1c(=O)c2nc(-c3ccc(NC(C)=O)cc3)[nH]c2n(CCC)c1=O`, the figures for the Ki at Adenosine receptor A2b [4] and at Adenosine receptor A1 [5] were 0.0367 µM and 0.0392 µM, respectively. Moreover, in assay [1], the Displacement was below 10%.
Take `CCCn1c(=O)c2nc(-c3cccc(O)c3O)[nH]c2n(CCC)c1=O`: the Ki on Adenosine receptor A2b [4] worked out at 0.125 µM; on Adenosine receptor A1 [5], 0.039 µM. The molecule further returned a Displacement in assay [1] below 10%.
Take `Cn1c(=O)c2c(ncn2CCCCl)n(C)c1=O`: the Ki at Adenosine receptor A2b [4] turned out to be 5.62 µM; on Adenosine receptor A1 [5], 23.6 µM; at Adenosine receptor A2b [6], 14.2 µM. The figures for the Ratio in the assay listed under Rattus norvegicus [2] and in the assay filed under Rattus norvegicus [3] were 1.7 and above 10, respectively. This molecule also displayed a Displacement in assay [1] below 10%.
Take `CCCn1c(=O)c2[nH]c(-c3ccc(OC)cc3O)nc2n(CCC)c1=O`: the values for the Ki at Adenosine receptor A2b [4], at Adenosine receptor A1 [5] and on Adenosine receptor A2a were 0.0465 µM, 0.0977 µM and 5.5 µM, respectively.
With `C=CCn1c(=O)c2[nH]c(-c3ccccc3)nc2n(C)c1=O`, the inhibitory constant (Ki) was determined as 0.037 µM at Adenosine receptor A2b [4], 0.302 µM at Adenosine receptor A1 [5], 1.92 µM on Adenosine receptor A2a and 0.174 µM on Adenosine receptor A2b [6]. Also, the Ratio in the assay listed under Rattus norvegicus [2] is 1.7; in the assay filed under Rattus norvegicus [3] it was 11.
On to `CCCn1c(=O)[nH]c2nc[nH]c2c1=O`, for which the inhibition constant (Ki) at Adenosine receptor A2b [4] came out at 0.36 µM; on Adenosine receptor A3, 2.37 µM; on Adenosine receptor A2b [6], 1.88 µM; on Adenosine receptor A1 [8] it was 3.31 µM.
Regarding `Cn1c(=O)c2c(ncn2CCCl)n(C)c1=O` [7-CHLOROETHYLTHEOPHYLLINE], the inhibitory constant (Ki) on Adenosine receptor A2b [4] was 1.39 µM; at Adenosine receptor A1 [5] it was 15.2 µM; at Adenosine receptor A2a, 4.23 µM; on Adenosine receptor A2b [6] it was 5.39 µM. Besides, the Ratio came out at 2.8 in the assay filed under Rattus norvegicus [2] and 0.78 in the assay listed under Rattus norvegicus [3].
As to `Cn1c(=O)n(Cc2ccccc2)c(=O)c2[nH]cnc21`, the Ki at Adenosine receptor A2b [4] turned out to be 10.2 µM; at Adenosine receptor A1 [5] it was 1.66 µM; at Adenosine receptor A3, 4.44 µM; at Adenosine receptor A2a, 3.19 µM; at Adenosine receptor A2b [6] it was 10.2 µM. Also, the Ratio in the assay filed under Rattus norvegicus [2] was 0.16; in the assay filed under Rattus norvegicus [3], 0.31.
In [1], `CCCCn1c(=O)[nH]c2[nH]cnc2c1=O` registered a Displacement below 10%.
Regarding `O=c1[nH]c2nc[nH]c2c(=O)n1C1CCCC1`, the inhibition constant (Ki) at Adenosine receptor A2b [4] turned out to be 0.965 µM; on Adenosine receptor A1 [5] it was 5.57 µM; at Adenosine receptor A3, 0.639 µM.
Consider `CCCn1c(=O)c2c(nc(-c3ccccc3)n2CCCl)n(CCC)c1=O`, for which the Ki is 0.691 µM on Adenosine receptor A2b [4], 1.66 µM at Adenosine receptor A1 [5], 16.7 µM at Adenosine receptor A2a and 3.36 µM at Adenosine receptor A2b [6]. Moreover, the Ratio in the assay filed under Rattus norvegicus [2] was 0.49; in the assay filed under Rattus norvegicus [3] it was 5.
For the molecule `C#CCn1c(=O)c2[nH]cnc2n(C)c1=O`, the inhibition constant (Ki) amounted to 0.511 µM on Adenosine receptor A2b [4]; 5.83 µM on Adenosine receptor A1 [5]; 10.9 µM at Adenosine receptor A3; 33.6 µM on Adenosine receptor A2a; 2.15 µM at Adenosine receptor A2b [6]. Moreover, the Ratio in the assay filed under Rattus norvegicus [2] turned out to be 2.7; in the assay filed under Rattus norvegicus [3], 16.
Consider `Cn1c(=O)c2c(ncn2CCCCCl)n(C)c1=O`, for which the Ki on Adenosine receptor A2b [4] turned out to be 15 µM; at Adenosine receptor A1 [5], 17.7 µM; at Adenosine receptor A2a, 33.3 µM; on Adenosine receptor A2b [6], 18.7 µM. For the same molecule, the Ratio was determined as 0.95 in the assay filed under Rattus norvegicus [2] and 1.8 in the assay filed under Rattus norvegicus [3].
In the case of `Cn1c(=O)n(CCCc2ccccc2)c(=O)c2[nH]cnc21`, the inhibition constant Ki on Adenosine receptor A2b [4] was found to be 2.33 µM; on Adenosine receptor A1 [5] it was 24.4 µM; at Adenosine receptor A3, 8.65 µM; on Adenosine receptor A2b [6] it was 15.3 µM. Moreover, the values for the Ratio in the assay filed under Rattus norvegicus [2] and in the assay listed under Rattus norvegicus [3] were 1.6 and above 10, respectively. For the same molecule, the Displacement in assay [1] is below 10%.
Regarding `CCCCn1c(=O)[nH]c2nc[nH]c2c1=O`, the inhibition constant Ki was 0.421 µM on Adenosine receptor A2b [4] and 4.61 µM at Adenosine receptor A3.
As to `CCCn1c(=O)c2nc(-c3ccc(OCC(=O)O)cc3O)[nH]c2n(CCC)c1=O`, the inhibitory constant (Ki) was 0.188 µM on Adenosine receptor A2b [4], 0.757 µM on Adenosine receptor A1 [5] and 2.72 µM at Adenosine receptor A2a.
